Compounds with a hit are over-represented: about 0.86% of the library has one in this group of screens.
DAGLB inh = diacylglycerol lipase beta (human) inhibition; Q8NCG7; HEK293T DAGLB membrane lysate, EnzChek fluorogenic substrate; inhibition, % at 5.17 µM; 0.059% of 340,000 active; AID 504411; in the data active means inhibition above about 34%
Target sequence (Q8NCG7 whole entry, looked up): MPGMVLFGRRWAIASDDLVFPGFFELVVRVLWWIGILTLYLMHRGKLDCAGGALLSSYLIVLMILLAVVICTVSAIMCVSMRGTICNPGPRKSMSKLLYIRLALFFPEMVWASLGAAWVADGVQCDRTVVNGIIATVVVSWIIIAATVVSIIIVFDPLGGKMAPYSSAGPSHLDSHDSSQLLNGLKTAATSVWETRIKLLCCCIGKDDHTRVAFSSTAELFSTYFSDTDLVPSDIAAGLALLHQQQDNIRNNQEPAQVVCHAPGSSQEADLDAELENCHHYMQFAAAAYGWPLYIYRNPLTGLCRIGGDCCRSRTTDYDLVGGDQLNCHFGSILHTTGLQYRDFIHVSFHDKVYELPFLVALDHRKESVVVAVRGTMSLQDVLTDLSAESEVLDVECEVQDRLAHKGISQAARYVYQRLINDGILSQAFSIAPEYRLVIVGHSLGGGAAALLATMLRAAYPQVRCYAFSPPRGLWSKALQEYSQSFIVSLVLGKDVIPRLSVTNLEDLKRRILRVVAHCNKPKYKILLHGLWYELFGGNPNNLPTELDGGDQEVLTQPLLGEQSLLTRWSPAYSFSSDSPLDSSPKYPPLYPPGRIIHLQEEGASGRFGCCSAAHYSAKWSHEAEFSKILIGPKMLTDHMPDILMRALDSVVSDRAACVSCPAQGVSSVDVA
CCR6 antagonist = blocks CCL20-driven beta-arrestin recruitment at human CCR6; P51684; CHO-K1 CCR6 PathHunter beta-arrestin, luminescence, CCL20-stimulated; inhibition, % at 20 µM; 0.49% of 340,000 active; AID 493098;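 active means compounds whose inhibition of the agonist-driven luminescence signal at 20 µM reaches about 50%, limit read from the data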;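 further: cells stimulated with CCL20 at 14 nM final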
CXCR6 inh = inhibitors of human CXCR6 receptor; O00574; CHO-K1 PathHunter CXCR6 beta-arrestin, luminescence; inhibition, % at 20 µM; 0.36% of 360,000 active; AID 602244; in the data active means inhibition above about 34%, passing the limit was not always enough;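 further: antagonist mode with CXCL16 agonist at 10 nM final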
hiPSC survival = increases survival of single human iPS cells | hiPSC single-cell survival, ATPlite luminescence; 100% = ROCK inhibitor wells, 0% = DMSO | survival enhancement, % at 20 µM | 0.044% of 360,000 active | AID 602274; in the data active means survival enhancement above about 18%;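 further: cells exposed to compounds for 16 hours before the ATP read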
APJ agonist = activates the human apelin receptor APJ; activation, % at 20 µM; CHO-K1 APJ PathHunter beta-arrestin, luminescence; 0% DMSO wells, 100% apelin; AID 2520; 0.11% of 330,000 active;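 active means activation more than six SD over the plate average, tested at 20 µM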
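Material: CHO-K1 APJ beta-arrestin complementation cell line; Input: cell density 1000 per well; Incubation: compound stimulation 90 min at 25 °C, detection 60 min; Signal: luminescence from split beta-galactosidase complementation, Galacton Star/Emerald II substrate; Controls: DMSO-only wells as negative, 10 nM Apelin-13 as positive control.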
APJ antag = APJ receptor antagonism. 0.32% of 330,000 active. CHO-K1 APJ beta-arrestin complementation, luminescence. inhibition, % at 20 µM. P35414;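 active means inhibition above about 40% at 20 µM, limit read from the data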;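 further: cells challenged with 10 nM apelin-13 agonist together with compound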
APJ ag confirm = APJ receptor agonism confirmation; 10% of 310 active; activation, % at 20 µM; AID 2764; shares compounds with APJ agonist; CHO-K1 APJ PathHunter beta-arrestin, luminescence;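 active means activation above 40%, taking the highest of four retests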
Hits are given with their value; 0 = inactive; - = no result shown.

SMILES | DAGLB inh | CCR6 antagonist | CXCR6 inh | hiPSC survival | APJ agonist | APJ antag | APJ ag confirm
COc1ccc(-c2cc(-c3nc4ccccn4c3NCc3ccccc3)ccc2OC)cc1 | 0 | 0 | 0 | 0 | 23 | 0 | 0
Cc1ccc(CNC(=O)c2oc3ccc(S(=O)(=O)N4CCOCC4)cc3c2C)cc1 | 0 | 0 | 0 | 0 | 0 | 0 | -
CCN(c1ccccc1)S(=O)(=O)c1ccc2[nH]c(=O)c(=O)[nH]c2c1 | 0 | 0 | 0 | 0 | 0 | 0 | -
O=C(COC(=O)c1ccco1)NCC1CCCCC1 | 0 | 0 | 0 | 0 | 0 | 0 | -
CCCCN1C(=O)C(C(=O)OCc2ccccc2)CC2=C1CCCC2=O (stereo not drawn) | 0 | 0 | 0 | 0 | - | - | -
CC1=C(c2ccc(C)cc2)[N+](=O)C(C)(C)N1[O-] | 0 | 0 | 0 | 0 | 10 | 0 | 0
COc1cc(S(=O)(=O)N2CCCCC2)ccc1NC(=O)c1ccccc1Cl | 0 | 0 | 0 | 0 | 0 | 0 | -
COc1ccc([N+](=O)[O-])cc1C(=O)Nc1ccc(Cc2ccncc2)cc1 | 0 | 0 | 0 | 0 | 16 | 0 | 0
CCN(CC(=O)N1CCCC1)S(=O)(=O)c1cc(C)ccc1OC | 0 | 0 | 0 | 0 | 30 | 0 | 0
CN1CCc2c(sc(/N=C/c3c[nH]c4ccccc34)c2C#N)C1 | - | 0 | 0 | 0 | 38 | 0 | 0
CCOC(=O)N1CCN(C(=O)c2ccc(Cn3c(=S)[nH]c4cc5c(cc4c3=O)OCO5)cc2)CC1 | 0 | 0 | 0 | 0 | 23 | 0 | 0
C=C(C)[C@@H]1CC[C@]2(C(=O)O)CC[C@]3(C)[C@H](CC[C@@H]4[C@@]5(C)CC[C@H](O)C(C)(C)[C@@H]5CC[C@]43C)[C@@H]12 | 0 | 0 | 0 | 0 | 0 | 0 | -
CCOc1ccccc1-c1nc(-c2ccc(NC(=O)Cc3ccc(OC)cc3)cc2)no1 | 0 | 0 | 0 | 0 | 22 | 0 | 0
CN(C)CCCN(C(=O)c1ccc(S(=O)(=O)N2CCc3ccccc3C2)cc1)c1nc2ccc(F)cc2s1 | 0 | 0 | 0 | 0 | 47 | 0 | 0
COc1ccc(N2CCN(C(=O)CSc3nnc(C4CC4)n3C3CC3)CC2)cc1 | 0 | - | 0 | 0 | - | - | -
CC(NC(=O)OCc1ccccc1)C(=O)NCC(=O)NC(Cc1ccc(OC(C)(C)C)cc1)C(=O)OC(C)(C)C (stereo not drawn) | 0 | 0 | 0 | 0 | 19 | 0 | 0
COc1ccc(-c2cn3c(C)c(C(=O)Nc4cccc(NC(C)=O)c4)sc3n2)cc1 | 0 | 0 | 0 | 0 | 17 | 0 | 0
COc1cccc(Nc2nc(NCC3CCCO3)c3ccccc3n2)c1 (stereo not drawn) | 0 | 0 | 0 | 0 | 14 | 0 | 0
Cc1cccn2c(=O)c3cc(C(=O)NCC4CCCO4)c(=N)n(CCN4CCOCC4)c3nc12 (stereo not drawn) | 0 | 0 | 0 | 0 | 31 | 0 | 0
CC1CCN(CCNC(=O)c2ccc3c(=O)n(Cc4ccc(Cl)cc4)c(=S)[nH]c3c2)CC1 | 0 | 0 | 0 | 0 | 33 | 0 | 0
COc1ccc2sc(N(CCCN(C)C)C(=O)c3ccc(S(=O)(=O)N4CCc5ccccc5C4)cc3)nc2c1 | 0 | 0 | 0 | 0 | 50 | 0 | 0
CCCCCCCC/C=C\CCCCCCCC(=O)O | 0 | 0 | 0 | 0 | 0 | 0 | -
Cc1cccc2sc(N(CCCN(C)C)C(=O)c3ccc(S(=O)(=O)N4CCc5ccccc5C4)cc3)nc12 | 0 | 0 | 0 | 0 | 0 | 0 | -
COc1cccc2sc3ccc(NCCC4CCCN4C)cc3c(=O)c12 (stereo not drawn) | 0 | 0 | 0 | 0 | 53 | 0 | 0
Cc1ccc(-c2nn(-c3ccccc3)cc2/C=C/C(=O)OCC(=O)NC2CC2)o1 | 0 | 0 | 0 | 0 | 12 | 0 | 0
SMILES | DAGLB inh | CCR6 antagonist | CXCR6 inh | hiPSC survival | APJ agonist | APJ antag | APJ ag confirm
N/C(=N\OC(=O)c1ccc(Br)cc1)c1ccncc1 | 0 | 0 | 0 | 0 | 12 | 0 | 0
Cc1cc(C)c2sc(N(CCCN(C)C)C(=O)c3ccc(S(=O)(=O)N4CCc5ccccc5C4)cc3)nc2c1 | 0 | - | 0 | 0 | 66 | 0 | 45
O=C(CN1c2cccc3cccc(c23)S1(=O)=O)Nc1ccccc1Br | 0 | 0 | 0 | 0 | 0 | 0 | -
O=C(OCN1C(=O)c2ccccc2C1=O)c1cc(S(=O)(=O)N2CCOCC2)ccc1F | 0 | 0 | 0 | 0 | 0 | 0 | -
COc1ccc(-c2cc3c(=O)n(CC(=O)NCCN4CCCC4)nc(C)n3n2)cc1 | 0 | 0 | 0 | 0 | 0 | 0 | -
CCN(CC)CCNC(=O)c1ccc(NC(=O)c2cc(-c3ccco3)nc3ccccc23)cc1 | 0 | 0 | 0 | 0 | 55 | 0 | 0
Cc1c(C(=O)Nc2cccc(C(F)(F)F)c2)oc2ccc(S(=O)(=O)N3CCOCC3)cc12 | 0 | 0 | 0 | 0 | 21 | 0 | 0
Cc1cc2ccccn2c1C(=O)c1nc(NCc2ccco2)ncc1Cl | 0 | 0 | 0 | 0 | 40 | 0 | 0
CCN(CC)C(=O)NC1CC(=O)N(c2ccc(OC)cc2)C1 (stereo not drawn) | 0 | 0 | 0 | 0 | 0 | 0 | -
COc1ccc(C)cc1S(=O)(=O)N(C)CC(=O)NCc1ccco1 | 0 | 0 | 0 | 0 | 25 | 0 | 0
CC(O/N=C(\N)c1ccccc1)C(=O)Nc1cccc(C(F)(F)F)c1 (stereo not drawn) | 0 | 0 | 0 | 0 | 0 | 0 | -
CCN(CC(=O)Nc1ccc(NC(C)=O)cc1)C(=O)c1oc2c(ccc3ccccc32)c1C | 0 | 0 | 0 | 0 | 22 | 0 | 0
Cn1ncc2c(O/N=C(\N)c3ccc(C(C)(C)C)cc3)ncnc21 | 0 | 0 | 0 | 0 | 27 | 0 | 62
COc1ccc(-c2csc(NC(=S)NC(=O)/C=C/c3ccco3)n2)cc1OC | 0 | 0 | 0 | 0 | - | - | -
Cc1cc(C)n(-c2nc(N(c3ccccc3)c3ccccc3)nc(-n3nc(C)cc3C)n2)n1 | 0 | 0 | 0 | 0 | 36 | 0 | 0
CN(C)c1ccc(C(CNC(=O)c2ccco2)N2CCCC2)cc1 (stereo not drawn) | 0 | 0 | 0 | 0 | 0 | 0 | -
Cc1cc(C)c2c(N=NN3CCOCC3)[nH]nc2n1 | 0 | 0 | 0 | 0 | 0 | 0 | -
CCc1ccc(OCC(=O)Nc2ccncc2)cc1 | 0 | 0 | 0 | 0 | 0 | 0 | -
CSc1ccc(CN2CCC(C)(Oc3ccccc3F)C2)cc1 (stereo not drawn) | - | - | 0 | 0 | - | - | -
COc1cc(C(=O)NCC(c2ccco2)N2CCOCC2)cc(OC)c1OC (stereo not drawn) | 0 | 0 | 0 | 0 | 0 | 0 | -
COc1cc2c3nnc(-c4ccc(F)cc4)c-3cn(Cc3ccccc3)c2cc1OC | 0 | 0 | 0 | 0 | 24 | 0 | 0
C=C1CCN([C@@H](CC(C)C)C(=O)O)S(=O)(=O)c2ccccc21 | 0 | 0 | 0 | 0 | 45 | 0 | 0

Screens deposited in PubChem BioAssay by several laboratories.
